Source: ChEMBL document CHEMBL4130517, “Discovery of a Tetrahydrobenzisoxazole Series of γ-Secretase Modulators” (ACS Med Chem Lett, 2017)
The source made the active and inactive calls. No cut-off for these calls is given here.

Tests used:
[1] = molecular target: T1, Gamma-secretase (Homo sapiens) (UniProt Q96BI3+Q9NZ42+Q8WW43+P49768+Q92542+P49810); assay: Modulation of gamma-secretase (unknown origin) expressed in HEK293 cells harboring SCP99-Lon mutation assessed as ratio of total amyloid beta to amyloid beta 42 level after 5 hrs by sandwich immunoassay; format: cell-based
Method in brief: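 HEK293 cells exposed 5 h to varied GSM concentrations. Conditioned medium assayed by MSD sandwich electrochemiluminescence immunoassay: Aβ42 with TAG-G2-11/biotin-4G8, total Aβ with TAG-W02/biotin-4G8. Ratio formed from total Aβ and Aβ42.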

Gamma-secretase = assay: Modulation of gamma-secretase (unknown origin) expressed in HEK293 cells harboring SCP99-Lon mutation assessed as reduction in Abeta42 production after 5 hrs by sandwich immunoassay; format: cell-based, Homo sapiens
Method in brief: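 HEK293 cells incubated 5 h with a range of GSM concentrations. Aβ42 in conditioned medium quantified by MSD sandwich electrochemiluminescence immunoassay, using TAG-G2-11 and biotin-4G8 antibodies.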

P-gp [2] = assay: Substrate activity at P-gp (unknown origin) assessed as efflux ratio of permeability across basolateral to apical over apical to basolateral side; format: ADME; settings: human, not told
[3] = Drug uptake in brain of Sprague-Dawley rat at 30 mg/kg, po after 3 hrs by LC-MS/MS analysis; format: ADME, organism-based; settings: read-out: Drug uptake
Method in brief: (§1)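 Rats given a single oral dose of 30 mg/kg. Plasma and brain collected 3 h post-dose and drug concentration measured; n = 3.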

P-gp [4] = assay: Substrate activity at P-gp (unknown origin) assessed as permeability across apical to basolateral side; format: ADME; settings: human, not told; read-out: permeability
P-gp [5] = assay: Substrate activity at P-gp (unknown origin) assessed as permeability across basolateral to apical side; format: ADME; settings: human, not told; read-out: permeability
[6] = Drug uptake in plasma of Sprague-Dawley rat at 30 mg/kg, po after 3 hrs by LC-MS/MS analysis; format: ADME, organism-based; method in brief: as §1
[7] = Dissociation constant, pKa of the compound; format: physicochemical
[8] = molecular target: T1, Gamma-secretase (Homo sapiens); assay: Modulation of gamma-secretase (unknown origin) expressed in HEK293 cells harboring SCP99-Lon mutation assessed as reduction in amyloid beta 40 level at 10 uM by surface enhanced laser desorption/ionization mass spectrometry; format: cell-based
[9] = molecular target: T1, Gamma-secretase (Homo sapiens); assay: Modulation of gamma-secretase (unknown origin) expressed in HEK293 cells harboring SCP99-Lon mutation assessed as reduction in amyloid beta 42 level at 10 uM by surface enhanced laser desorption/ionization mass spectrometry; format: cell-based
[10] = molecular target: T1, Gamma-secretase (Homo sapiens); assay: Modulation of gamma-secretase (unknown origin) expressed in HEK293 cells harboring SCP99-Lon mutation assessed as increase in amyloid beta 37 level at 10 uM by surface enhanced laser desorption/ionization mass spectrometry; format: cell-based
[11] = molecular target: T1, Gamma-secretase (Homo sapiens); assay: Modulation of gamma-secretase (unknown origin) expressed in HEK293 cells harboring SCP99-Lon mutation assessed as increase in amyloid beta 38 level at 10 uM by surface enhanced laser desorption/ionization mass spectrometry; format: cell-based
Rattus norvegicus = assay: Reduction in amyloid beta 42 level in Sprague-Dawley rat cerebrospinal fluid at 30 mg/kg, po administered as single dose after 3 hrs by sandwich immunoassay relative to control; format: functional; design: scale not given: the % may be the effect or the level left
Method in brief: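 Non-transgenic rats received a single oral 30 mg/kg dose or vehicle. CSF sampled 3 h later and Aβ42 compared against vehicle-treated animals; n = 5.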

Compound	Ratio [1]	IC50 (Gamma-secretase) [nM]	other results
COc1cc(-c2noc3c2CCCC3NCC(F)(F)F)ccc1-n1cnc(C)c1 (stereo not given)	43	460	pKa [7]: 5.42
COc1cc(-c2noc3c2CCCC3NCc2cc(F)cc(F)c2)ccc1-n1cnc(C)c1 (stereo in doubt; 14c) [listing 2 of 2 here]	575		Activity [8]: Active; Activity [9]: Active; Activity [10]: Active; Activity [11]: Active
COc1cc(-c2noc3c2CCCC3Nc2ccc(F)cc2)ccc1-n1cnc(C)c1 (stereo in doubt; 14b) [listing 1 of 2 here]	86		
CNC1CCCc2c(-c3ccc(-n4cnc(C)c4)c(OC)c3)noc21 (stereo not given)	2	12000	pKa [7]: 8.1
COc1cc(-c2noc3c2CCCC3OCc2cc(F)cc(F)c2)ccc1-n1cnc(C)c1 (stereo not given)	39	510	
COc1cc(-c2noc3c2CCCC3Nc2ccc(F)cc2)ccc1-n1cnc(C)c1 (stereo in doubt; 14a) [listing 2 of 2 here]	499		Activity [8]: Active; Activity [9]: Active; Activity [10]: Active; Activity [11]: Active
COc1cc(-c2noc3c2CCCC3NCc2cc(F)cc(F)c2)ccc1-n1cnc(C)c1 (stereo in doubt; 14d) [listing 1 of 2 here]		640	
COc1cc(-c2noc3c2CCCC3NCc2cc(F)cc(F)c2)ccc1-n1cnc(C)c1 (stereo in doubt; 14d) [listing 2 of 2 here]	28		

More lines, in order of falling IC50 (Gamma-secretase), values ahead:

Ratio [1]	IC50 (Gamma-secretase) [nM]	Compound	other results
64	310	COc1cc(-c2noc3c2CCCC3NC2CCCCC2)ccc1-n1cnc(C)c1 (stereo not given)	pKa [7]: 8.42
68	290	COc1cc(-c2noc3c2CCCC3Oc2ccc(F)cc2)ccc1-n1cnc(C)c1 (stereo not given)	
77	260	COc1cc(-c2noc3c2CCCC3N[C@H](C)c2ccc(F)cc2)ccc1-n1cnc(C)c1 (stereo not given in full)	
79	250	COc1cc(-c2noc3c2CCCC3N(C)Cc2ccc(F)cc2)ccc1-n1cnc(C)c1 (stereo not given)	
	230	COc1cc(-c2noc3c2CCCC3Nc2ccc(F)cc2)ccc1-n1cnc(C)c1 (stereo in doubt; 14b) [listing 2 of 2 here]	
98	200	COc1cc(-c2noc3c2CCCC3Oc2cc(F)cc(F)c2)ccc1-n1cnc(C)c1 (stereo not given)	
105	190	COc1cc(-c2noc3c2CCCC3(O)c2cc(F)cc(F)c2)ccc1-n1cnc(C)c1 (stereo not given)	
102	150	COc1cc(-c2noc3c2CCCC3(O)Cc2cc(F)cc(F)c2)ccc1-n1cnc(C)c1 (stereo not given)	
32	130	COc1cc(-c2noc3c2CCCC3NCc2ccc(F)cc2)ccc1-n1cnc(C)c1 (stereo not given)	Activity [8]: Active; Activity [9]: Active; Activity [10]: Active; pKa [7]: 7.08; Activity [11]: Active
178	110	COc1cc(-c2noc3c2CCCC3c2cc(F)cc(F)c2)ccc1-n1cnc(C)c1 (stereo not given)	
	39	COc1cc(-c2noc3c2CCCC3Nc2ccc(F)cc2)ccc1-n1cnc(C)c1 (stereo in doubt; 14a) [listing 1 of 2 here]	efflux ratio (P-gp [2]): 1.6; Activity (Rattus norvegicus): 58%; concentration at 3 h [3]: 14.3 µM; pKa [7]: 5.33; Papp A→B (P-gp [4]): 37.6 ×10⁻⁶ cm/s; Papp B→A (P-gp [5]): 60 ×10⁻⁶ cm/s; concentration at 3 h [6]: 10.4 µM
	29	COc1cc(-c2noc3c2CCCC3NCc2cc(F)cc(F)c2)ccc1-n1cnc(C)c1 (stereo in doubt; 14c) [listing 1 of 2 here]	efflux ratio (P-gp [2]): 6.8; concentration at 3 h [3]: 2.19 µM; Papp A→B (P-gp [4]): 6.8 ×10⁻⁶ cm/s; Papp B→A (P-gp [5]): 46.2 ×10⁻⁶ cm/s; concentration at 3 h [6]: 6.01 µM
